Converted amounts (≈) assume the structure as drawn. Square brackets hold non-standard residues; d marks the D form. Peptide text beside a SMILES is read from it. hArg = N=C(N)NCCCC[C@H](N)C(=O)O; Orn = NCCC[C@H](N)C(=O)O; Dab = NCC[C@H](N)C(=O)O
Assays:
[1] = Stability of compound assessed as bovine trypsin mediated degradation at 2 to 5 mM after 2 hrs by HPLC/MS analysis; assay type: ADME, Bos taurus; settings: cattle, isolated protein, 5000 µM
Outline: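 Bovine pancreatic trypsin (salt-free) was freshly dissolved at 1 mg per 50 mL in 0.1 M NH4HCO3, pH 8.2, and added to peptide, which was diluted from 2˗5 mM stocks to a final 60 µM. Reactions were shaken at 37 °C and sampled at 2 h and 24 h. Aliquots were quenched with acetic acid/TFA and analysed by RP-HPLC (C18, 220 nm) and direct-injection ESI-MS. No-enzyme samples served as controls.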

Escherichia coli = assay: Antimicrobial activity against Escherichia coli O157:H7 incubated overnight by microdilution method; assay type: functional
Outline: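 Broth microdilution in Mueller-Hinton broth. Peptides were serially diluted twofold in water at 2× final concentration and mixed 1:1 with bacteria in 2× MHB, giving a final inoculum of 2-7 × 10^5 CFU/mL. Plates were incubated overnight at 37 °C. MIC was read as the lowest concentration with no visible growth.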

Acinetobacter baumannii = assay: Antimicrobial activity against Acinetobacter baumannii ATCC 17978 incubated overnight by microdilution method; assay type: functional
Outline: (§1)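 Broth microdilution in Mueller-Hinton broth. Peptides were serially diluted 2-fold in water at twice the final concentration, then mixed 1:1 with bacteria in 2× MHB to a final 2˗7 × 10^5 CFU/mL. Plates were incubated overnight at 37 °C. MIC was taken as the lowest concentration showing no growth.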

Bacillus subtilis = assay: Antimicrobial activity against Bacillus subtilis C626 incubated overnight by microdilution method; assay type: functional; outline: as §1
Staphylococcus aureus = assay: Antimicrobial activity against Staphylococcus aureus C622 incubated overnight by microdilution method; assay type: functional; outline: as §1

## CC[C@@H](C)[C@@H](NC(=O)[C@@H](Cc1c[nH]c2ccccc12)NC(=O)[C@@H](CCCCN)NC(=O)[C@@H](Cc1c[nH]c2ccccc12)NC(=O)[C@@H](Cc1c[nH]c2ccccc12)NC(=O)[C@@H](CCCNC(=N)N)NC(=O)[C@H](N)CCCCN)C(=O)N[C@H](CCCNC(=N)N)C(=O)N[C@H](Cc1c[nH]c2ccccc12)C(N)=O
[1]
  Stability: Stable

## N=C(N)NCCC[C@H](NC(=O)[C@H](CCCNC(=N)N)NC(=O)[C@H](Cc1c[nH]c2ccccc12)NC(=O)[C@H](Cc1c[nH]c2ccccc12)NC(=O)[C@H](CCCCN)NC(=O)[C@H](Cc1c[nH]c2ccccc12)NC(=O)[C@H](Cc1c[nH]c2ccccc12)NC(=O)[C@H](CCCNC(=N)N)NC(=O)[C@@H](N)CCCCN)C(N)=O
Escherichia coli
  MIC: 2.5 µM (≈ 3.72 µg/mL)
Acinetobacter baumannii
  MIC: 40 µM (≈ 59.5 µg/mL)
Bacillus subtilis
  MIC: 40 µM (≈ 59.5 µg/mL)
Staphylococcus aureus
  MIC: 5 µM (≈ 7.43 µg/mL)
[1]
  Stability: Unstable

## CC[C@H](C)[C@H](NC(=O)[C@H](Cc1c[nH]c2ccccc12)NC(=O)[C@H](CCCCN)NC(=O)[C@H](Cc1c[nH]c2ccccc12)NC(=O)[C@H](Cc1c[nH]c2ccccc12)NC(=O)[C@H](CCCNC(=N)N)NC(=O)[C@@H](N)CCCCN)C(=O)N[C@@H](CCCNC(=N)N)C(=O)N[C@@H](Cc1c[nH]c2ccccc12)C(N)=O
Escherichia coli
  MIC: 1.25 µM (≈ 1.8 µg/mL)
Acinetobacter baumannii
  MIC: 5 µM (≈ 7.22 µg/mL)
Bacillus subtilis
  MIC: 20 µM (≈ 28.9 µg/mL)
Staphylococcus aureus
  MIC: 5 µM (≈ 7.22 µg/mL)
[1]
  Stability: Unstable

## N=C(N)NCCC[C@@H](N)C(=O)N[C@H](CCCNC(=N)N)C(=O)N[C@H](Cc1c[nH]c2ccccc12)C(=O)N[C@H](Cc1c[nH]c2ccccc12)C(=O)N[C@H](CCCCN)C(=O)N[C@H](Cc1c[nH]c2ccccc12)C(=O)N[C@H](Cc1c[nH]c2ccccc12)C(=O)N[C@H](CCCNC(=N)N)C(=O)N[C@H](CCCCN)C(N)=O
Escherichia coli
  MIC: 1.25 µM (≈ 1.86 µg/mL)
Bacillus subtilis
  MIC: 20 µM (≈ 29.7 µg/mL)
Staphylococcus aureus
  MIC: 5 µM (≈ 7.43 µg/mL)
[1]
  Stability: Stable

## N=C(N)NCCC[C@@H](NC(=O)[C@@H](CCCNC(=N)N)NC(=O)[C@@H](Cc1c[nH]c2ccccc12)NC(=O)[C@@H](Cc1c[nH]c2ccccc12)NC(=O)[C@@H](CCCCN)NC(=O)[C@@H](Cc1c[nH]c2ccccc12)NC(=O)[C@@H](Cc1c[nH]c2ccccc12)NC(=O)[C@@H](CCCNC(=N)N)NC(=O)[C@H](N)CCCCN)C(N)=O
Escherichia coli
  MIC: 1.25 µM (≈ 1.86 µg/mL)
Acinetobacter baumannii
  MIC: 20 µM (≈ 29.7 µg/mL)
Bacillus subtilis
  MIC: 20 µM (≈ 29.7 µg/mL)
Staphylococcus aureus
  MIC: 5 µM (≈ 7.43 µg/mL)
[1]
  Stability: Stable

## CC[C@@H](C)[C@@H](NC(=O)[C@@H](CCCNC(=N)N)NC(=O)[C@H](N)Cc1c[nH]c2ccccc12)C(=O)N[C@H](Cc1c[nH]c2ccccc12)C(=O)N[C@H](CCCCN)C(=O)N[C@H](Cc1c[nH]c2ccccc12)C(=O)N[C@H](Cc1c[nH]c2ccccc12)C(=O)N[C@H](CCCNC(=N)N)C(=O)N[C@H](CCCCN)C(N)=O
[1]
  Stability: Stable

## CN[C@@H](CC(C)C)C(=O)N[C@H]1C(=O)N[C@@H](CC(N)=O)C(=O)N[C@H]2C(=O)N[C@H]3C(=O)N[C@H](C(=O)N[C@@H](C(=O)O)c4cc(O)cc(O)c4-c4cc3ccc4O)[C@H](O)c3ccc(c(Cl)c3)Oc3cc2cc(c3O[C@H]2O[C@@H](CO)[C@H](O)[C@@H](O)[C@@H]2O[C@@H]2C[C@@](C)(N)[C@@H](O)[C@@H](C)O2)Oc2ccc(cc2Cl)[C@H]1O
Escherichia coli
  MIC: > 32 µM
Acinetobacter baumannii
  MIC: > 32 µM
Bacillus subtilis
  MIC: 1 µM (≈ 1.45 µg/mL)
Staphylococcus aureus
  MIC: 1 µM (≈ 1.45 µg/mL)

## N=C(N)NCCCC[C@H](NC(=O)[C@H](CCCCNC(=N)N)NC(=O)[C@H](Cc1c[nH]c2ccccc12)NC(=O)[C@@H](Cc1c[nH]c2ccccc12)NC(=O)[C@@H](CCCN)NC(=O)[C@@H](Cc1c[nH]c2ccccc12)NC(=O)[C@H](Cc1c[nH]c2ccccc12)NC(=O)[C@H](CCCCNC(=N)N)NC(=O)[C@H](N)CCCN)C(N)=O
Escherichia coli
  MIC: 2.5 µM (≈ 3.75 µg/mL)
Acinetobacter baumannii
  MIC: 40 µM (≈ 60 µg/mL)
Bacillus subtilis
  MIC: 40 µM (≈ 60 µg/mL)
Staphylococcus aureus
  MIC: 5 µM (≈ 7.5 µg/mL)
[1]
  Stability: Unstable

## N=C(N)NCCCC[C@H](NC(=O)[C@H](CCCCNC(=N)N)NC(=O)[C@H](Cc1c[nH]c2ccccc12)NC(=O)[C@@H](Cc1c[nH]c2ccccc12)NC(=O)[C@@H](CCN)NC(=O)[C@@H](Cc1c[nH]c2ccccc12)NC(=O)[C@H](Cc1c[nH]c2ccccc12)NC(=O)[C@@H](CCCCNC(=N)N)NC(=O)[C@@H](N)CCN)C(N)=O
Escherichia coli
  MIC: 2.5 µM (≈ 3.68 µg/mL)
Acinetobacter baumannii
  MIC: 40 µM (≈ 58.9 µg/mL)
Bacillus subtilis
  MIC: 40 µM (≈ 58.9 µg/mL)
Staphylococcus aureus
  MIC: 5 µM (≈ 7.36 µg/mL)
[1]
  Stability: Unstable

## N=C(N)NCCCC[C@H](NC(=O)[C@@H](CCCCNC(=N)N)NC(=O)[C@H](Cc1c[nH]c2ccccc12)NC(=O)[C@H](Cc1c[nH]c2ccccc12)NC(=O)[C@H](CCCCNC(=N)N)NC(=O)[C@H](Cc1c[nH]c2ccccc12)NC(=O)[C@@H](Cc1c[nH]c2ccccc12)NC(=O)[C@@H](CCCCNC(=N)N)NC(=O)[C@@H](N)CCCCNC(=N)N)C(N)=O
Escherichia coli
  MIC: 2.5 µM (≈ 4.03 µg/mL)
Acinetobacter baumannii
  MIC: 20 µM (≈ 32.3 µg/mL)
Bacillus subtilis
  MIC: 10 µM (≈ 16.1 µg/mL)
Staphylococcus aureus
  MIC: 2.5 µM (≈ 4.03 µg/mL)
[1]
  Stability: Unstable

## CC[C@H](C)[C@H](NC(=O)[C@H](Cc1c[nH]c2ccccc12)NC(=O)[C@H](CCCNC(=N)N)NC(=O)[C@H](Cc1c[nH]c2ccccc12)NC(=O)[C@H](Cc1c[nH]c2ccccc12)NC(=O)[C@H](CCCCN)NC(=O)[C@@H](N)CCCNC(=N)N)C(=O)N[C@@H](CCCCN)C(=O)N[C@@H](Cc1c[nH]c2ccccc12)C(N)=O (H-RKWWRWIKW-NH2)
Escherichia coli
  MIC: 1.25 µM (≈ 1.8 µg/mL)
Acinetobacter baumannii
  MIC: 5 µM (≈ 7.22 µg/mL)
Bacillus subtilis
  MIC: 20 µM (≈ 28.9 µg/mL)
Staphylococcus aureus
  MIC: 2.5 µM (≈ 3.61 µg/mL)
[1]
  Stability: Unstable

## N=C(N)NCCC[C@H](NC(=O)[C@H](Cc1c[nH]c2ccccc12)NC(=O)[C@H](Cc1c[nH]c2ccccc12)NC(=O)[C@H](CCCCN)NC(=O)[C@@H](N)CCCNC(=N)N)C(=O)N[C@@H](Cc1c[nH]c2ccccc12)C(=O)N[C@@H](Cc1c[nH]c2ccccc12)C(=O)N[C@@H](CCCCN)C(=O)N[C@@H](CCCCN)C(N)=O (H-RKWWRWWKK-NH2)
Escherichia coli
  MIC: 2.5 µM (≈ 3.65 µg/mL)
Acinetobacter baumannii
  MIC: > 40 µM
Bacillus subtilis
  MIC: > 40 µM
Staphylococcus aureus
  MIC: 10 µM (≈ 14.6 µg/mL)
[1]
  Stability: Unstable

## CC[C@H](C)[C@H](NC(=O)[C@H](Cc1c[nH]c2ccccc12)NC(=O)[C@H](CCN)NC(=O)[C@H](Cc1c[nH]c2ccccc12)NC(=O)[C@H](Cc1c[nH]c2ccccc12)NC(=O)[C@H](CCN)NC(=O)[C@@H](N)CCN)C(=O)N[C@@H](CCN)C(=O)N[C@@H](Cc1c[nH]c2ccccc12)C(N)=O (H-[Dab][Dab]WW[Dab]WI[Dab]W-NH2)
Escherichia coli
  MIC: 2.5 µM (≈ 3.19 µg/mL)
Acinetobacter baumannii
  MIC: 5 µM (≈ 6.38 µg/mL)
Bacillus subtilis
  MIC: 10 µM (≈ 12.8 µg/mL)
Staphylococcus aureus
  MIC: 2.5 µM (≈ 3.19 µg/mL)
[1]
  Stability: Unstable

## NCC[C@H](NC(=O)[C@H](CCN)NC(=O)[C@H](Cc1c[nH]c2ccccc12)NC(=O)[C@H](Cc1c[nH]c2ccccc12)NC(=O)[C@H](CCN)NC(=O)[C@H](Cc1c[nH]c2ccccc12)NC(=O)[C@H](Cc1c[nH]c2ccccc12)NC(=O)[C@H](CCN)NC(=O)[C@@H](N)CCN)C(N)=O (H-[Dab][Dab]WW[Dab]WW[Dab][Dab]-NH2)
Escherichia coli
  MIC: 2.5 µM (≈ 3.16 µg/mL)
Acinetobacter baumannii
  MIC: 80 µM (≈ 101 µg/mL)
Bacillus subtilis
  MIC: 20 µM (≈ 25.2 µg/mL)
Staphylococcus aureus
  MIC: 5 µM (≈ 6.31 µg/mL)
[1]
  Stability: Stable

## CC[C@H](C)[C@H](NC(=O)[C@H](Cc1c[nH]c2ccccc12)NC(=O)[C@H](CCN)NC(=O)[C@H](Cc1c[nH]c2ccccc12)NC(=O)[C@H](Cc1c[nH]c2ccccc12)NC(=O)[C@H](CCCCNC(=N)N)NC(=O)[C@@H](N)CCN)C(=O)N[C@@H](CCCCNC(=N)N)C(=O)N[C@@H](Cc1c[nH]c2ccccc12)C(N)=O (H-[Dab][hArg]WW[Dab]WI[hArg]W-NH2)
Escherichia coli
  MIC: 1.25 µM (≈ 1.77 µg/mL)
Acinetobacter baumannii
  MIC: 5 µM (≈ 7.08 µg/mL)
Bacillus subtilis
  MIC: 20 µM (≈ 28.3 µg/mL)
Staphylococcus aureus
  MIC: 5 µM (≈ 7.08 µg/mL)
[1]
  Stability: Unstable

## CC[C@H](C)[C@H](NC(=O)[C@H](Cc1c[nH]c2ccccc12)NC(=O)[C@H](CCCN)NC(=O)[C@H](Cc1c[nH]c2ccccc12)NC(=O)[C@H](Cc1c[nH]c2ccccc12)NC(=O)[C@H](CCCN)NC(=O)[C@@H](N)CCCN)C(=O)N[C@@H](CCCN)C(=O)N[C@@H](Cc1c[nH]c2ccccc12)C(N)=O (H-[Orn][Orn]WW[Orn]WI[Orn]W-NH2)
Escherichia coli
  MIC: 1.25 µM (≈ 1.66 µg/mL)
Acinetobacter baumannii
  MIC: 10 µM (≈ 13.3 µg/mL)
Bacillus subtilis
  MIC: 10 µM (≈ 13.3 µg/mL)
Staphylococcus aureus
  MIC: 5 µM (≈ 6.66 µg/mL)
[1]
  Stability: Unstable

## NCCC[C@H](NC(=O)[C@H](CCCN)NC(=O)[C@H](Cc1c[nH]c2ccccc12)NC(=O)[C@H](Cc1c[nH]c2ccccc12)NC(=O)[C@H](CCCN)NC(=O)[C@H](Cc1c[nH]c2ccccc12)NC(=O)[C@H](Cc1c[nH]c2ccccc12)NC(=O)[C@H](CCCN)NC(=O)[C@@H](N)CCCN)C(N)=O (H-[Orn][Orn]WW[Orn]WW[Orn][Orn]-NH2)
Escherichia coli
  MIC: 2.5 µM (≈ 3.33 µg/mL)
Acinetobacter baumannii
  MIC: > 80 µM
Bacillus subtilis
  MIC: 40 µM (≈ 53.3 µg/mL)
Staphylococcus aureus
  MIC: 20 µM (≈ 26.7 µg/mL)
[1]
  Stability: Unstable

— ChEMBL document CHEMBL3797163, “Tryptic Stability of Synthetic Bactenecin Derivatives Is Determined by the Side Chain Length of Cationic Residues and the Peptide Conformation” (J Med Chem, 2016)
